Laboratory results: ChEMBL document CHEMBL4049456, “Identification of 4-(Aminomethyl)-6-(trifluoromethyl)-2-(phenoxy)pyridine Derivatives as Potent, Selective, and Orally Efficacious Inhibitors of the Copper-Dependent Amine Oxidase, Lysyl Oxidase-Like 2 (LOXL2)” (J Med Chem, 2017)

Tests used:
Lysyl oxidase homolog 2 = molecular target: T1, Lysyl oxidase homolog 2 (Homo sapiens, UniProt Q9Y4K0); test: Inhibition of human LOXL2 expressed in CHO cells assessed as reduction of H2O2 production from oxidative deamination of DAP preincubated for 2 hrs followed by substrate addition in presence of 0.1% BSA measured every 2 mins for 1 hr by amplex red reagent-based fluorescence assay; assay type: cell-based
T1 sequence (Q9Y4K0 whole entry): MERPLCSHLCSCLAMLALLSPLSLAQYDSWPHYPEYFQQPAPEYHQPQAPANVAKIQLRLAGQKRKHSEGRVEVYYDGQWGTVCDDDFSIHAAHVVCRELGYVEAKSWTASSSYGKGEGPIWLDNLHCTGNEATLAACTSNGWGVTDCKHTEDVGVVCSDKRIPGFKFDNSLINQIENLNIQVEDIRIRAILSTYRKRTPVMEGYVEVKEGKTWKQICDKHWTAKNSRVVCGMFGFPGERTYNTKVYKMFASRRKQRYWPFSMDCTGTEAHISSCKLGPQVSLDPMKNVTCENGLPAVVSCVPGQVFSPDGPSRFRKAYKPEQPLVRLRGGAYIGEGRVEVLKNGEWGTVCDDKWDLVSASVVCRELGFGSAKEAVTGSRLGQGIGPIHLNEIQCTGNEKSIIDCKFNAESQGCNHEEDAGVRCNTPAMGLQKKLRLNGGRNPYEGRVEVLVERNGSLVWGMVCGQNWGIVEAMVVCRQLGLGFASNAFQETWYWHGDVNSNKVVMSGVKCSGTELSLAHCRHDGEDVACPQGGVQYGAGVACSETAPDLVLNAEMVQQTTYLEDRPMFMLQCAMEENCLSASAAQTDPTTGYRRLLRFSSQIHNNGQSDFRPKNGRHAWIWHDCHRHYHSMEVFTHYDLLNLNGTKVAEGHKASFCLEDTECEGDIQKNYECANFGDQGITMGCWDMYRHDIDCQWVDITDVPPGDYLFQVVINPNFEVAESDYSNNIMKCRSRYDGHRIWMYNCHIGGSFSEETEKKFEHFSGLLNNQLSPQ

[1] = Cmax in C57BL/6 mouse plasma at 30 mg/kg, po by LC-MS/MS analysis; assay type: ADME, organism-based; set-up: dose 30 mg/kg, route oral
Procedure, shortened: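 Normal C57BL/6 mice, n = 3 per time point, received a single oral 30 mg/kg dose formulated in 0.5% methylcellulose.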

Lysyl oxidase homolog 3 = molecular target: T2, Lysyl oxidase homolog 3 (Homo sapiens, UniProt P58215); test: Inhibition of recombinant human LOXL3 assessed as reduction of H2O2 production from oxidative deamination of DAP preincubated for 2 hrs followed by substrate addition measured every 2 mins for 1 hr by amplex red reagent-based fluorescence assay
T2 sequence (P58215 whole entry): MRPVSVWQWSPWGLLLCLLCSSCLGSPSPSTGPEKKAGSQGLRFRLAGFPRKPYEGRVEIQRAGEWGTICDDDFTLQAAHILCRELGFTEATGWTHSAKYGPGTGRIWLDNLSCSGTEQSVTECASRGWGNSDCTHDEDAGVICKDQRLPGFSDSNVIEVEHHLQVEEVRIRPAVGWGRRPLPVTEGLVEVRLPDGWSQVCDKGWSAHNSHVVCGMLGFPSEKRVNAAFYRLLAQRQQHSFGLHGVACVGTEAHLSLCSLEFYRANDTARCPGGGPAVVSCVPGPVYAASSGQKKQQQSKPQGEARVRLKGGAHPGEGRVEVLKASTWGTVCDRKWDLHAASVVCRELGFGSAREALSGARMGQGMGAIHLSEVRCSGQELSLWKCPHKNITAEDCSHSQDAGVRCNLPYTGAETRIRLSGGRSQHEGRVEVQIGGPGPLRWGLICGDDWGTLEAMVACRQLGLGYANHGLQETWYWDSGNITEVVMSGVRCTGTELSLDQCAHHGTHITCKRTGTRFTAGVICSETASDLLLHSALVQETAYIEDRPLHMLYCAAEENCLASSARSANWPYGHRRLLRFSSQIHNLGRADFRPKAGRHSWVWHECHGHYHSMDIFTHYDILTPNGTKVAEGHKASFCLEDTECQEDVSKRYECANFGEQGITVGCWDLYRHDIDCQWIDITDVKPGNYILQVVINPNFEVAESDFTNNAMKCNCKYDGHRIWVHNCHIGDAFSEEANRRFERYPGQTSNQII
Procedure, shortened: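 Purified recombinant human LOXL3 was preincubated with compound for 2 h, then H2O2 produced from DAP deamination was measured.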

Mus musculus = test: Toxicity in C57BL/6 mouse assessed as body weight loss at 3 to 60 mg/kg, po qd administered 15 days starting 1 day prior to bleomycin instillation; assay type: organism-based; details: in vivo

For Cl.NCc1cc(Oc2cccc(C(=O)N3C[C@@H](O)[C@H](F)C3)c2)nc(C(F)(F)F)c1 (racemic), the IC50 (Lysyl oxidase homolog 2) was 100 nM, the Cmax [1] was 3.09 µM and the IC50 (Lysyl oxidase homolog 3) was 1380 nM. For the same compound, the Activity (Mus musculus) was less than 5%.
